This assay deals with T1, OR2W1 (Homo sapiens) (UniProt Q9Y3N9).
T1 sequence (whole entry): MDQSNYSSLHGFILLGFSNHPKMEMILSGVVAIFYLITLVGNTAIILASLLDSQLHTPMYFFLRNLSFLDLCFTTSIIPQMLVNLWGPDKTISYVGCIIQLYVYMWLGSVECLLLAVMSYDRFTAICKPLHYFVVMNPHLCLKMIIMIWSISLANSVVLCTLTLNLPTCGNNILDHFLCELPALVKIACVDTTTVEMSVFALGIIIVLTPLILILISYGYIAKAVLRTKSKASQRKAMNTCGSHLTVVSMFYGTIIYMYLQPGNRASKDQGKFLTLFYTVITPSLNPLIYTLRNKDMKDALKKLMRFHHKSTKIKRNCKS
The note with it: stereoisomer not certain. Summed up: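 Each receptor–molecule pair is labelled responsive or non-responsive (inactive) according to whether the original authors judged the measured signal statistically different from baseline. The data were taken from the main text and supplementary material of published papers and checked for typos and inconsistencies. Assay methods differed by source, with transient luciferase assays in mammalian cell lines being common.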
As for `CCCCCC1CCCC(=O)O1` (centres undefined), the “odorant receptor agonist call” value was “inactive”.

Regarding `CCCCC(C)CCC(=O)O` (centres undefined), the “odorant receptor agonist call” value was “inactive”. Regarding `CC1=CCC2CC1C2(C)C` (centres undefined), the “odorant receptor agonist call” value is “inactive”.

`CC(=O)CC(C)(C)S`: the “odorant receptor agonist call” value is “inactive”. As to `CCCCC(C)=O`, the “odorant receptor agonist call” value was “active”. Consider `COc1cc(C(=O)O)ccc1O`, for which the “odorant receptor agonist call” value was “inactive”.

In the case of `C=CC(=O)CC=CCC`, the “odorant receptor agonist call” value was “inactive”. As to `CCCCCCCCCC(=O)[O-].[H+]`, the “odorant receptor agonist call” value is “inactive”. For `CCC(C(=O)O)c1ccccc1` (centres undefined), the “odorant receptor agonist call” value was “inactive”. As for `Cc1cccc(O)c1`, the “odorant receptor agonist call” value was “inactive”. Take `CSC`: the “odorant receptor agonist call” value is “inactive”. Turning to `CCCc1ccc(O)c(OC)c1`, the “odorant receptor agonist call” value is “inactive”. Turning to `CSCSC`, the “odorant receptor agonist call” value is “inactive”. `C=Cc1ccc(O)c(OC)c1`: the “odorant receptor agonist call” value was “inactive”. As for `CCCCCCCCC1CCC(=O)O1` (centres undefined), the “odorant receptor agonist call” value was “inactive”. Take `O=C(O)C=Cc1ccc(O)cc1`: the “odorant receptor agonist call” value is “inactive”. Regarding `CCCCCCCCO`, the “odorant receptor agonist call” value was “active”.

Consider `CCC(=O)C1=NCCC1`, for which the “odorant receptor agonist call” value was “inactive”. Consider `CCc1ncc(C)nc1CC`, for which the “odorant receptor agonist call” value is “inactive”.

With `C=CC(=O)CC`, the “odorant receptor agonist call” value was “inactive”.

For `CSCCCO`, the “odorant receptor agonist call” value is “inactive”. For `Cc1cccc(C)c1O`, the “odorant receptor agonist call” value is “inactive”. With `CCC=CCC=O`, the “odorant receptor agonist call” value was “inactive”.

Consider `CCCC=CC=O`, for which the “odorant receptor agonist call” value is “inactive”.

Regarding `O=C1Cc2ccccc2O1`, the “odorant receptor agonist call” value is “inactive”.

As to `CCCCCCC(C)=O`, the “odorant receptor agonist call” value was “active”.

Take `CSSSC`: the “odorant receptor agonist call” value is “active”. On to `CC(=O)C(C)O` (centres undefined), for which the “odorant receptor agonist call” value was “inactive”. Take `CCCCOC=O`: the “odorant receptor agonist call” value is “active”. For `CSCCC=O`, the “odorant receptor agonist call” value is “inactive”. As to `CCCCCCCCS`, the “odorant receptor agonist call” value is “active”.

As to `CCC(=O)C(C)=O`, the “odorant receptor agonist call” value is “inactive”. For the molecule `CC=O`, the “odorant receptor agonist call” value is “inactive”.

For the molecule `CCC(=O)C(C)S` (centres undefined), the “odorant receptor agonist call” value is “inactive”.

These data come from the M2OR odorant receptor database.
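Further: active if original authors judged signal statistically different from baseline.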
